Measured values: ChEMBL document CHEMBL1122417, “Synthesis of 3-hydroxy-3-cyclohexylbutyric acid derivatives. 1. Cyclic homologues of 3-hydroxy-3-methylglutaric acid” (1983)

What was measured:
Type in all cases: functional
Rattus norvegicus [1] = species: Rattus norvegicus; experiment: Percent inhibition of [14C]acetate incorporation into cholesterol, after incubation with rat liver slices, at a concentration of 0.005 M
In short: (§1)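 Rat liver slices (250 mg) were incubated with and without compound in 4 mL Krebs-Ringer bicarbonate buffer, pH 7.4, containing 4 mM [2-14C]acetate and flushed with 95% O2-5% CO2. 14C incorporation into CO2, long-chain fatty acids and cholesterol was measured and compared against incubations without compound. Values are arithmetic means of three determinations.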

Rattus norvegicus [2] = species: Rattus norvegicus; experiment: Percent inhibition of [14C]acetate incorporation into long-chain fatty acids, after incubation with rat liver slices, at a concentration of 0.005 M; in short: as §1
Rattus norvegicus [3] = species: Rattus norvegicus; experiment: Percent inhibition of [14C]acetate incorporation into CO2, after incubation with rat liver slices at a concentration of 0.005 M; in short: as §1
Rattus norvegicus [4] = species: Rattus norvegicus; experiment: Percent inhibition of [14C]-acetate incorporation into CO2, after incubation with rat liver slices at a concentration of 0.0005 M; in short: as §1
Rattus norvegicus [5] = species: Rattus norvegicus; experiment: Percent inhibition of [14C]acetate incorporation into long-chain fatty acids, after incubation with rat liver slices, at a concentration of 0.0005 M; in short: as §1
Rattus norvegicus [6] = species: Rattus norvegicus; experiment: Percent inhibition of [14C]acetate incorporation into cholesterol, after incubation with rat liver slices, at a concentration of 0.0005 M; in short: as §1

Structure (SMILES)	Inhibition (Rattus norvegicus [1])	Inhibition (Rattus norvegicus [2])	Inhibition (Rattus norvegicus [3])	Inhibition (Rattus norvegicus [4])	Inhibition (Rattus norvegicus [5])	Inhibition (Rattus norvegicus [6])
CC1(CC(=O)O)OC(=O)[C@@H]2CCCC[C@H]21 (some centres undefined)	42%	67%	37%	–	–	–
CCC1(C)OC(=O)c2ccccc21 (centres undefined)	99%	99%	86%	<10%	29%	22%
CC1(CC(=O)O)OC(=O)C2=C1CCCC2 (centres undefined)	63%	83%	45%	–	–	–
CC1(CC(=O)O)OC(=O)c2ccccc21 (centres undefined)	48%	54%	<10%	–	–	–
CCC1(C)OC(=O)C2=C1CCCC2 (centres undefined)	81%	81%	63%	–	–	–
CC1(CC(=O)O)OC(=O)[C@H]2CCCC[C@H]21 (some centres undefined)	30%	34%	23%	–	–	–
CC(O)(CC(=O)O)CC(=O)O [MEGLUTOL]	12%	<10%	<10%	–	–	–
